Common to all, as to type: functional
In one assay the test system is MCF7. The experiment in a line: Cytotoxicity against human MCF7 cell. A digest of the protocol:
(§1)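 Human cancer cell panel: MCF-7 (breast), H-460 (lung) and SF-268 (central nervous system), run by the Monks et al. protocol; adriamycin served as the reference compound.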

The next assay deals with NCI-H460. The experiment in a line: Cytotoxicity against human H460 cells. A digest of the protocol: as §1
The next assay has as its system SF-268. The experiment in a line: Cytotoxicity against human SF-268 cells. A digest of the protocol: as §1

Broadly, the GI50 is the concentration that inhibits growth by half. A higher GI50 goes with lower sensitivity of the cells.

≈ marks a conversion by molar mass, not a printed value.

With `O=C(OC[C@@H]1O[C@@H](Oc2c(-c3ccc(O)c(O)c3)oc3cc(O)cc(O)c3c2=O)[C@H](O)[C@H]1O)c1cc(O)c(O)c(O)c1`, the GI50 in the assay on MCF7 was found to be 1.4 µg/mL (≈ 2.39 µM); with NCI-H460, 1.2 µg/mL (≈ 2.05 µM); in the assay on SF-268, 2.3 µg/mL (≈ 3.92 µM).
With `O=c1c(O)c(-c2ccc(O[C@@H]3O[C@@H](CO)[C@H](O)[C@H]3O)c(O)c2)oc2cc(O)cc(O)c12`, the GI50 was 9.1 µg/mL (≈ 21 µM) in the assay with MCF7, 7.3 µg/mL (≈ 16.8 µM) with NCI-H460 and more than 10 µg/mL with SF-268.
With `O=C(OC[C@H]1O[C@@H](Oc2c(-c3ccc(O)c(O)c3)oc3cc(O)cc(O)c3c2=O)[C@H](O)[C@@H](O)[C@@H]1O)c1cc(O)c(O)c(O)c1`, the 50% growth inhibitory concentration (GI50) with MCF7, in the assay with NCI-H460 and with SF-268 was more than 10 µg/mL in each case.
Take `O=C(OC[C@@H]1O[C@@H](Oc2c(-c3ccc(O)cc3)oc3cc(O)cc(O)c3c2=O)[C@H](O)[C@H]1O)c1cc(O)c(O)c(O)c1`: the values for the GI50 in the assay with MCF7, in the assay on NCI-H460 and in the assay on SF-268 were 9 µg/mL (≈ 15.8 µM), more than 10 µg/mL and more than 10 µg/mL, respectively.
Take `O=C(OC[C@H]1O[C@@H](Oc2c(-c3ccc(O)c(O)c3)oc3cc(O)cc(O)c3c2=O)[C@H](O)[C@@H](O)[C@@H]1OC(=O)c1cc(O)c(O)c(O)c1)c1cc(O)c(O)c(O)c1`: the figures for the GI50 in the assay on MCF7, in the assay on NCI-H460 and in the assay with SF-268 were more than 10 µg/mL, 3 µg/mL (≈ 3.9 µM) and more than 10 µg/mL, respectively.

Source of the values: ChEMBL document CHEMBL1142583, “Cytotoxic flavonol glycosides from Triplaris cumingiana” (2005).
